MC4R ag barr: activates human MC4R beta-arrestin recruitment; U2OS MC4R beta-arrestin complementation, luminescence; percent of melanotan II response, DMSO zero; 0.98% of 360,000 active; AID 540308; activation, % at 8.9 µM;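 active = activation above a per-plate cutoff, the mean activation of sample wells on that plate plus 3 SD, cut at about 8% in these data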
Target sequence (P32245 whole entry, looked up): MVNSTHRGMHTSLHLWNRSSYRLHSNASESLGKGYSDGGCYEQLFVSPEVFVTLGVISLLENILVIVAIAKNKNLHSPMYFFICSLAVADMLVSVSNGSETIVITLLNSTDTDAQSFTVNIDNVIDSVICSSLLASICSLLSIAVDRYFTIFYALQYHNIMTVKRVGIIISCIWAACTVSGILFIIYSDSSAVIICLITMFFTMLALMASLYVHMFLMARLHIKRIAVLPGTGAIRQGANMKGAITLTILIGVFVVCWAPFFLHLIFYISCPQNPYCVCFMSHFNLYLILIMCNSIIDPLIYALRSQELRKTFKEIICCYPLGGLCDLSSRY
MC4R antag cAMP: human MC4R antagonism in cAMP assay. 0.48% of 360,000 active. MC4R-expressing cells, MTII-stimulated cAMP, LANCE TR-FRET. inhibition, % at 6.5 µM;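 active = inhibition above its plate's cutoff, the mean of tested wells on that plate plus 3 SD, cut at about 29% in these data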
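Material – human MC4R-expressing U2OS cells · Repeats – no replicates · Detection – TR-FRET with Eu-cAMP and labeled anti-cAMP, 671 nm · Times – compound 30 min, challenge 1 h, detection 1 h · Compound – single nominal compound dose of 6.5 µM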
F508del corr: correctors of CFTR F508del function in bronchial epithelial cells. CFBE cells, YFP halide quenching; stimulated with forskolin plus potentiator P3; % fluorescence drop versus neutral controls. 0.36% of 350,000 active. activity (quench increase), % at 7.58 µM;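 active = mean added fluorescence quench of at least 8% versus neutral control, with both replicates also reaching 8%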;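 also: cells transiently co-express mutant CFTR-F508del with the halide-sensitive YFP; corrector assay measuring rescue of mutant channel to the surface after 24 h compound exposure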
SMARCA2 activ: increases SMARCA2 function in MMTV reporter cells | 1% of 370,000 active | AID 652017 | activation, % at 9.1 µM | MG213 cells, MMTV-luciferase reporter, dexamethasone, overnight; in the data active = activation above about 7.8%
SMARCA2 conf: SMARCA2 activation, confirmation screen; AID 652260; 30% of 3,500 active; MG213 cells, MMTV-luciferase with dexamethasone, luminescence, overnight; MG213 cells expressing E1A, Rb sequestered; DMSO wells 0%, reference activator 100%; shares compounds with SMARCA2 activ; activation, % at 9.1 µM;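 active = activation above its plate's cutoff, the mean activation of tested wells plus 3 SD, cut at about 7.9% in these data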
GAL4-VP16 Luc: GAL4-VP16 reporter activation counter-screen. shares compounds with SMARCA2 activ. HEK293 GAL4-VP16 pG5luc reporter, luciferase luminescence; scaled: DMSO wells 0%, SAHA wells 100%. activation, % at 9.1 µM. 41% of 3,500 active. AID 686939;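 active = activation above the solvent-only control well mean plus 3 SD, averaged across control plates, cut at about 5.2% in these data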
Each line names hits and unclear results; the compound was inactive in the other large screens (follow-up assays come after a bar, where shown). A selection: hits, their analogues and other compounds. The true share with any hit is near 2.1%.

CCOc1cc2c(C)cc(=O)oc2cc1Cl	SMARCA2 activ 9.9 | SMARCA2 conf inactive | GAL4-VP16 Luc inactive
COCCSc1ccccc1C(=O)Nc1ccc([N+](=O)[O-])cc1OC	none
Cn1cc(-c2nc3ccccc3[nH]2)c2ccccc21	SMARCA2 activ 9.0 (no result: F508del corr) | SMARCA2 conf 15.2 | GAL4-VP16 Luc inactive
N/C(=N\OC(=O)c1cccc2ccccc12)c1ccccn1	SMARCA2 activ 11 | SMARCA2 conf 11 | GAL4-VP16 Luc 10
O=C(C[C@@H]1CC[C@H](NS(=O)(=O)c2ccc(F)cc2)[C@H](CO)O1)N1CCC(Cc2ccccc2)CC1	none (no result: MC4R ag barr, MC4R antag cAMP, SMARCA2 activ)
Cc1ccc(S(=O)(=O)N(C)C[C@@H]2OCCCC[C@H](C)Oc3ccc(NC(=O)Nc4ccccc4)cc3C(=O)N([C@@H](C)CO)C[C@@H]2C)cc1	none (no result: MC4R ag barr, MC4R antag cAMP, SMARCA2 activ)
Cc1c(NC(=O)C(C)OC(=O)c2cc(Cl)nc(Cl)c2)c(=O)n(-c2ccccc2)n1C (configuration not stated)	none
N/C(=N\OC(=O)c1ccco1)c1ccccc1	none (no result: F508del corr)
CCCCCCN1CCN(C2CN(CCCC)S(=O)(=O)C2)CC1 (configuration not stated)	SMARCA2 activ 8.7 (no result: MC4R ag barr, MC4R antag cAMP) | SMARCA2 conf inactive | GAL4-VP16 Luc inactive
CCc1c(C)nc2cc(-c3ccc(OC)cc3)[nH]n2c1=O	SMARCA2 activ 8.9 (no result: F508del corr) | SMARCA2 conf 11 | GAL4-VP16 Luc 11
Cc1cc(S(=O)(=O)N2CCC3(CC2)OCCO3)c(C)cc1Cl	SMARCA2 activ 12 | SMARCA2 conf inactive | GAL4-VP16 Luc inactive
COc1cc(/C=C2\SC(=S)N(Nc3ccccc3)C2=O)ccc1O	SMARCA2 activ 8.2 (no result: F508del corr) | SMARCA2 conf inactive | GAL4-VP16 Luc 11
COc1ccc(NC(=O)CSc2nc3ccccc3n2-c2ccccc2)c([N+](=O)[O-])c1	none
CCOc1ccccc1N(CC(=O)Nc1ccc(S(=O)(=O)N2CCOCC2)cc1)S(C)(=O)=O	SMARCA2 activ 12 | SMARCA2 conf inactive | GAL4-VP16 Luc inactive
O=C(CSc1nc2c(cnn2-c2ccc(F)cc2)c(=O)[nH]1)N1CCCc2ccccc21	none (no result: F508del corr)
C=CCN1C(C(=O)OC)CN(Cc2cn(Cc3ccc(Cl)cc3)nn2)CCS1(=O)=O (configuration not stated)	SMARCA2 activ 8.5 (no result: MC4R ag barr, MC4R antag cAMP, F508del corr) | SMARCA2 conf inactive | GAL4-VP16 Luc inactive
COc1ccccc1-c1nc(C#N)c(N2CCc3ccccc3C2)o1	none
Cc1ccc(-c2nc(-c3ccncc3)no2)cc1C	none
CCOc1cc(N2CCOCC2)c(OCC)cc1NC(=O)COC(=O)CCOc1ccc(C(C)(C)C)cc1	none
C[C@H]1CN([C@@H](C)CO)C(=O)c2cc(NS(=O)(=O)c3ccccc3)ccc2O[C@@H]1CN(C)Cc1ccc(C(=O)O)cc1	none (no result: MC4R ag barr, MC4R antag cAMP, SMARCA2 activ)
Cc1noc(C)c1C(=O)NCCc1ccccc1	SMARCA2 activ 9.7 (no result: F508del corr) | SMARCA2 conf inactive | GAL4-VP16 Luc inactive
COc1cc(/C=C2/SC(=Nc3ccc(O)cc3)NC2=O)cc(OC)c1O	F508del corr 15, SMARCA2 activ 8.9 | SMARCA2 conf inactive | GAL4-VP16 Luc inactive
COc1ccc(Nc2ncnc3ccccc23)cc1	none (no result: F508del corr)
CNC(=O)C[C@H]1CC[C@@H]2[C@H](COc3ccc(NC(=O)Nc4cccc(Cl)c4)cc3C(=O)N2C)O1	none (no result: MC4R ag barr, MC4R antag cAMP, SMARCA2 activ)
CCOC(=O)Cn1cc(CN2CCS(=O)(=O)N(Cc3ccc(F)cc3)C(C(=O)OC)C2)nn1 (configuration not stated)	SMARCA2 activ 8.5 (no result: MC4R ag barr, MC4R antag cAMP, F508del corr) | SMARCA2 conf inactive | GAL4-VP16 Luc inactive
COc1ccccc1C(CC(=O)O)NS(=O)(=O)c1ccc2c(c1)N(C(C)=O)CC(C)O2 (configuration not stated)	SMARCA2 activ 10 | SMARCA2 conf inactive | GAL4-VP16 Luc inactive
Cc1cc(C(=O)Nc2cccnc2)no1	none (no result: SMARCA2 activ)
O=c1c(-c2ccc(O)cc2)coc2cc(O)cc(O)c12	SMARCA2 activ 9.0 | SMARCA2 conf 14 | GAL4-VP16 Luc 11
CC1(C(=O)Nc2cccc(Oc3ccccc3)c2)CCN1C1Cc2ccccc2C1 (configuration not stated)	none
COc1ccc(/C=N/NC(=O)c2ccn[nH]2)cc1COc1ccc(F)cc1	SMARCA2 activ 8.4 (no result: F508del corr) | SMARCA2 conf inactive | GAL4-VP16 Luc inactive
